Data as given in ChEMBL document CHEMBL4130485, “Inhibitors of Yellow Fever Virus replication based on 1,3,5-triphenyl-4,5-dihydropyrazole scaffold: Design, synthesis and antiviral evaluation” (Eur J Med Chem, 2017).

Tests used:
[1] = Selectivity index, ratio of CC50 for African green monkey Vero 76 cells to EC50 for Human coxsackievirus B5 Faulkner; format: toxicity; settings: read-out: Ratio CC50/EC50
In short: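 Selectivity index calculated as Vero 76 CC50 (MTT) divided by CVB-5 plaque-reduction EC50.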

[2] = tested on: Bovine viral diarrhea virus 1; assay: Antiviral activity against Bovine viral diarrhea virus NADL ATCC VR 534 infected in bovine MDBK cells assessed as protection against virus-induced cytopathic effect after 3 to 4 days by MTT assay; format: functional, organism-based, Bovine viral diarrhea virus 1-NADL; settings: Bovine viral diarrhea virus isolates and strains, ATCC VR 534, MDBK
In short: (§1)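 BHK-21 cells (MDBK for BVDV) seeded at 5×10^4 (BHK) or 3×10^4 (MDBK) cells/well and grown overnight to confluence. Infected at m.o.i. 0.01 in maintenance MEM-Earle with 0.5% inactivated FBS. Serial compound dilutions added 2 h later (final 100, 20, 4, 0.8 µM; DMSO ≤0.1%). Viability read by MTT after 3–4 days at 37 °C. EC50 obtained by linear regression against untreated controls; mean of three determinations.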

Human orthopneumovirus = assay: Antiviral activity against Human respiratory syncytial virus A2 ATCC VR 1540 infected in African green monkey Vero 76 cells assessed as protection against virus-induced cytopathic effect after 5 days by crystal violet staining-based plaque reduction assay; format: functional, organism-based; settings: ATCC VR 1540, Vero 76, 120 h
dengue virus type 2 = assay: Antiviral activity against Dengue virus type 2 clinical isolate infected in golden hamster BHK21 cells assessed as protection against virus-induced cytopathic effect after 3 to 4 days by MTT assay; format: functional, organism-based; settings: BHK-21; in short: as §1
Yellow fever virus [3] = assay: Potency index, ratio of azauridine EC50 to compound EC50 for Yellow fever virus 17D vaccine (Stamaril Pasteur J07B01); format: functional
[4] = Cytotoxicity against bovine MDBK cells assessed as decrease in cell viability after 72 hrs by MTT assay; format: cell-based, Bos taurus; settings: cattle
In short: (§2)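 Uninfected MDBK (6×10^5 cells/mL, 10% horse serum) or BHK (1×10^6 cells/mL, 10% FBS) cells in MEM-Earle with serial compound dilutions at 37 °C, 5% CO2, run in parallel with the antiviral assays. Viability read by MTT after 72 h. CC50 by linear regression; mean of three determinations.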

[5] = tested on: Mammalian orthoreovirus 1; assay: Antiviral activity against Reovirus 1 infected in golden hamster BHK21 cells assessed as protection against virus-induced cytopathic effect after 3 to 4 days by MTT assay; format: functional, organism-based; settings: Mammalian orthoreovirus 1, BHK-21; in short: as §1
Yellow fever virus [6] = assay: Antiviral activity against Yellow fever virus 17D vaccine (Stamaril Pasteur J07B01) infected in golden hamster BHK21 cells assessed as protection against virus-induced cytopathic effect after 3 to 4 days by MTT assay; format: functional, organism-based; settings: BHK-21; in short: as §1
[7] = tested on: Vesicular stomatitis Indiana virus; assay: Antiviral activity against Vesicular stomatitis virus Indiana ATCC VR 158 infected in African green monkey Vero 76 cells assessed as protection against virus-induced cytopathic effect after 2 days by crystal violet staining-based plaque reduction assay; format: functional, organism-based; settings: ATCC VR 158, Vero 76, 48 h
[8] = Cytotoxicity against human MT4 cells assessed as decrease in cell viability after 96 hrs by MTT assay; format: cell-based
In short: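 Exponentially growing MT-4 cells seeded at 1×10^5 cells/mL in RPMI-1640 with 10% FBS and incubated with serial compound dilutions at 37 °C, 5% CO2. Viability read by MTT after 96 h. CC50 by linear regression versus untreated controls.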

[9] = Cytotoxicity against African green monkey Vero 76 cells assessed as decrease in cell viability after 48 to 96 hrs by MTT assay; format: cell-based; settings: chlorocebus sabaeus
In short: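 Vero 76 cells seeded at 5×10^5 cells/mL in D-MEM with 10% FBS and incubated with serial compound dilutions at 37 °C, 5% CO2. Viability read by MTT after 48–96 h. CC50 by linear regression versus untreated controls.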

Human alphaherpesvirus 1 = assay: Antiviral activity against Human herpesvirus 1 KOS ATCC VR 1493 infected in African green monkey Vero 76 cells assessed as protection against virus-induced cytopathic effect after 3 days by crystal violet staining-based plaque reduction assay; format: functional, organism-based; settings: Human alphaherpesvirus 1, KOS, Vero 76, 72 h
[10] = Selectivity index, ratio of CC50 for golden hamster BHK21 cells to EC50 for Yellow fever virus 17D; format: toxicity; settings: read-out: Ratio CC50/EC50
In short: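 Selectivity index calculated as BHK-21 CC50 divided by YFV EC50, both from MTT assays.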

[11] = tested on: Human immunodeficiency virus 1; assay: Antiviral activity against HIV1 3B infected in human MT4 cells assessed as protection against virus-induced cytopathic effect after 4 days by MTT assay; format: functional, organism-based; settings: Human immunodeficiency virus 1, 3B, MT4, 96 h
In short: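 MT-4 cells (1×10^4/well) in RPMI with serial compound dilutions, infected with 100 CCID50 HIV-1 (m.o.i. 0.01). Viability read by MTT after 4 days at 37 °C. EC50 for 50% protection from cytopathicity obtained by linear regression versus untreated controls; mean of three determinations.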

[12] = Antiviral activity against Human enterovirus B Faulkner ATCC VR 185 infected in African green monkey Vero 76 cells assessed as protection against virus-induced cytopathic effect after 3 days by crystal violet staining-based plaque reduction assay; format: functional, cell-based; settings: Faulkner ATCC VR 185, Vero 76, 72 h
West Nile virus = assay: Antiviral activity against West Nile virus clinical isolate infected in golden hamster BHK21 cells assessed as protection against virus-induced cytopathic effect after 3 to 4 days by MTT assay; format: functional, organism-based; settings: BHK-21; in short: as §1
Vaccinia virus = assay: Antiviral activity against Vaccinia virus Lister ATCC VR 1549 infected in African green monkey Vero 76 cells assessed as protection against virus-induced cytopathic effect after 3 days by crystal violet staining-based plaque reduction assay; format: functional, organism-based; settings: Orthopoxvirus vaccinia, ATCC VR 1549, Vero 76, 72 h
Enterovirus C = assay: Antiviral activity against Enterovirus C Sabin […] infected in African green monkey Vero 76 cells assessed as protection against virus-induced cytopathic effect after 2 days by crystal violet staining-based plaque reduction assay; format: functional, organism-based; settings: Vero 76, 48 h
[13] = Cytotoxicity against golden hamster BHK21 cells assessed as decrease in cell viability after 72 hrs by MTT assay; format: cell-based, Mesocricetus auratus, BHK-21; in short: as §2

Row | SMILES | selectivity ratio [1] | EC50 [2] [µM] | EC50 (Human orthopneumovirus) [µM] | EC50 (dengue virus type 2) [µM] | Ratio EC50 (Yellow fever virus [3]) | CC50 at 72 h [4] [µM] | EC50 [5] [µM] | EC50 (Yellow fever virus [6]) [µM] | EC50 [7] [µM] | CC50 at 96 h [8] [µM] | CC50 [9] [µM] | EC50 (Human alphaherpesvirus 1) [µM] | selectivity ratio [10] | EC50 [11] [µM] | EC50 [12] [µM] | EC50 (West Nile virus) [µM] | EC50 (Vaccinia virus) [µM] | EC50 (Enterovirus C) [µM] | CC50 at 72 h [13] [µM]
1 | NS(=O)(=O)c1ccc(N2N=C(c3ccc(Oc4ccccc4)cc3)CC2c2ccc(F)cc2)cc1 (stereo unspecified) | 4.2 | > 6 | > 25 | > 9 | 10 | 6 | > 8 | 1.8 | > 25 | 33 | 25 | > 25 | 5 | > 33 | 6 | > 9 | > 25 | > 25 | 8 to 9
2 | NS(=O)(=O)c1ccc(N2N=C(c3ccc(Oc4ccccc4)cc3)CC2c2ccccc2F)cc1 (stereo unspecified) | 13.7 | > 36 | > 96 | > 34 | 10 | 36 | > 32 | 1.9 | > 96 | 36 | 96 | > 96 | 17.9 | > 36 | 7 | > 34 | > 96 | > 96 | 32 to 34
3 | Cc1ccccc1C1CC(c2ccc(OCc3ccccc3)cc2)=NN1c1ccc(S(N)(=O)=O)cc1 (stereo unspecified) |  | > 100 | > 100 | > 22 | 10 | > 100 | > 20 | 1.8 | > 100 | ≥ 100 | 100 | > 100 | 12.2 | > 100 | > 100 | > 22 | > 100 | > 100 | 20 to 22
4 | NS(=O)(=O)c1ccc(N2N=C(c3ccc(Oc4ccccc4)cc3)CC2c2cccc(Cl)c2)cc1 (stereo unspecified) |  | > 6 | > 88 | > 10 | 10 | 6 | > 9 | 2.2 | > 88 | 8 | 88 | > 88 | 4.5 | > 8 | > 88 | > 10 | > 88 | > 88 | 9 to 10
5 | NS(=O)(=O)c1ccc(N2N=C(c3ccc(Oc4ccccc4)cc3)CC2c2cccc(F)c2)cc1 (stereo unspecified) | 6.7 | > 12 | > 28 | > 10 | 10 | 12 | > 11 | 1.8 | > 28 | 25 | 28 | > 28 | 5.6 | > 25 | 4.2 | > 10 | > 28 | > 28 | 10 to 11
6 | NS(=O)(=O)c1ccc(N2N=C(c3ccc(Oc4ccccc4)cc3)CC2c2ccc(Cl)cc2)cc1 (stereo unspecified) |  | > 19 | > 88 | > 8 | 10 | 19 | > 7 | 1.9 | > 88 | 9 | 88 | > 88 | 4.2 | > 9 | > 88 | > 8 | > 88 | > 88 | 7 to 8
7 | Cc1cc(CCCOc2c(C)cc(-c3noc(C(F)(F)F)n3)cc2C)on1 [PLECONARIL] | 16000 |  |  |  |  |  |  |  |  |  | 83 |  |  |  | 0.005 |  |  | 2.7 | 
8 | Cc1ccc(C2CC(c3ccccc3)=NN2c2ccc(S(N)(=O)=O)cc2)cc1 (stereo unspecified) |  | > 32 | > 20 | > 8 | 10 | 32 | > 7 | 2.2 | > 20 | 40 | 20 | > 20 | 3.6 | > 40 | > 20 | > 8 | > 20 | > 20 | 7 to 8
9 | NS(=O)(=O)c1ccc(N2N=C(c3ccc(OCc4ccccc4)cc3)CC2c2ccc(F)cc2)cc1 (stereo unspecified) |  | > 100 | > 90 | > 60 | 10 | > 100 | > 69 | 1.9 | > 90 | > 100 | 90 | > 90 | 31.6 | > 100 | > 90 | > 60 | > 90 | > 90 | 60 to 69
